The text below walks through data of ChEMBL document CHEMBL1134271 (J Med Chem, 2001).

The target in data set [1] is T1, Endothelin-1 receptor (Rattus norvegicus, UniProt P26684).
T1 sequence (P26684 whole entry): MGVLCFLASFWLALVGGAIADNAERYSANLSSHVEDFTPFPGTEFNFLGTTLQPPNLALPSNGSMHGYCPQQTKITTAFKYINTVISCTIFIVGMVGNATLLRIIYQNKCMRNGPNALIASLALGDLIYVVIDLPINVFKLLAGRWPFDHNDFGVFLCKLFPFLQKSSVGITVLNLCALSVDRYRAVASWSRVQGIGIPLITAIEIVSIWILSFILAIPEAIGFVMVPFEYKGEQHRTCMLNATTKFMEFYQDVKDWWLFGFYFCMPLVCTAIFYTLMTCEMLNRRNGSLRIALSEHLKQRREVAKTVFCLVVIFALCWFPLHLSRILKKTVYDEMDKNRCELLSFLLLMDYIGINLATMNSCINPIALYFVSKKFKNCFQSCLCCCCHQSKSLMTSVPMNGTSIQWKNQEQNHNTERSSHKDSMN
As to the kind of experiment: Binding affinity against endothelin A receptor in MMQ cells in rat. The format is cell-based.

The target in data set [2] is T2, Endothelin receptor type B (Homo sapiens, UniProt P24530).
T2 sequence (P24530 whole entry): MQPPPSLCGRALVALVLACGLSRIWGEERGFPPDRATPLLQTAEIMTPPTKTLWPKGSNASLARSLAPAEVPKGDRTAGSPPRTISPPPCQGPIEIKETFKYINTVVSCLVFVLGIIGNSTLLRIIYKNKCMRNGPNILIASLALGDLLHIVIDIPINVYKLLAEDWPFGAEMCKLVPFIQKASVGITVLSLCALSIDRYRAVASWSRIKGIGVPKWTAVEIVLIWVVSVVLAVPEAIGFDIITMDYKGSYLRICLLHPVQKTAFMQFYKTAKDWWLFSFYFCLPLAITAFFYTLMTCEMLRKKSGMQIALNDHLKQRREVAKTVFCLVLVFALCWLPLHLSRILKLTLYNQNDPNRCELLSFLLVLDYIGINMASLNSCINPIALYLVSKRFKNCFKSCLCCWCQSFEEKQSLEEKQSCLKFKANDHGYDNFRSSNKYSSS
Kind of data set: Binding affinity against human endothelin B receptor in CHO cells. In kind it is cell-based. In outline:
(§1)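 Human ET-A and ET-B receptors expressed in CHO cells, run as a second binding assay alongside the rat/porcine screen. IC50 was derived from radioligand displacement: [125I]ET-1 for ET-A and [125I]ET-3 for ET-B.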

Data set [3] can be described thus: Compound was evaluated for pharmacokinetic data, area under curve (AUC). In kind it is ADME. In outline:
(§2)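 Rats (n = 3) were given 10 mg/kg by oral gavage. Plasma drug concentration was followed over time and compared with the intravenous time course. Oral half-life, Cmax, AUC and oral bioavailability were derived from these profiles.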

Data set [4] can be described thus: Compound was evaluated for pharmacokinetic data, Cmax. Particulars: in vivo. In kind it is ADME, organism-based. The method in brief:
as §2

A short description of data set [5]: Compound was evaluated for half-life period when administered intravenously. In kind it is ADME, organism-based. Particulars: in vivo, iv. In outline:
(§3)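 Rats were dosed by intravenous injection at 5 mg/kg. Plasma drug levels were followed over time, and half-life was derived from the iv time course.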

The nature of data set [6]: Compound was evaluated for half life period when administered orally. In kind it is ADME, organism-based. To be noted: in vivo, po. In outline:
as §2

Data set [7] in a line: (§4) Compound was evaluated for bioavailability. To be noted: eutheria, in vivo. In kind it is ADME, organism-based. In outline:
as §2

In data set [8] the target is T3, Endothelin-1 receptor (Homo sapiens, UniProt P25101).
T3 sequence (P25101 whole entry): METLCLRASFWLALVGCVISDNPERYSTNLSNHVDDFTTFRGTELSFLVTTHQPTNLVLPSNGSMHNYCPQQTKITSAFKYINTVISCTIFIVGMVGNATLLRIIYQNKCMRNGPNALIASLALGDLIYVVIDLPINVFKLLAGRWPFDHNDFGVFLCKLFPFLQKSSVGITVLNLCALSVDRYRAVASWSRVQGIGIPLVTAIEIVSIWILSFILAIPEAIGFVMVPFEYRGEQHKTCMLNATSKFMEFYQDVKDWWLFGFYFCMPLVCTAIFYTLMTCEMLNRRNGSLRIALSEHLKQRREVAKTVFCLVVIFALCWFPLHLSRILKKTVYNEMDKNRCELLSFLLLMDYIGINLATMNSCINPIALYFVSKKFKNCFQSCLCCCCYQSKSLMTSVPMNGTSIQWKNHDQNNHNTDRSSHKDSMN
Kind of data set: Binding affinity against human Endothelin A receptor. In outline:
as §1

Data set [9] can be described thus: as §4. To be noted: eutheria, in vivo. The format is ADME, organism-based. The method in brief:
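Rats received the drug by intravenous injection (5 mg/kg) and by oral gavage (10 mg/kg), three rats per route. Plasma drug levels were followed over time. Oral bioavailability (F) was derived by comparing plasma exposure after oral dosing with that after iv dosing.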
The source holds these as a separate data set.

The nature of data set [10]: Compound was evaluated for half life period when administered intravenously. Particulars: in vivo, iv. The format is ADME, organism-based. In outline: as §3

The structures appear in SMILES notation.

Take `CCCCN(CCCC)C(=O)CN1C[C@H](c2ccc3occc3c2)[C@@H](C(=O)O)[C@@H]1c1ccc(OC)cc1`: the IC50 at Endothelin-1 receptor [1] turned out to be 0.48 nM. On to `CCCCN(CCCC)C(=O)CN1C[C@H](c2ccc3c(c2)CCO3)[C@@H](C(=O)O)[C@@H]1c1ccc(C)cc1`, for which the IC50 at Endothelin-1 receptor [1] came to 0.78 nM. With `CCCCN(CCCC)C(=O)CN1C[C@H](c2ccc3c(c2)OCCO3)[C@@H](C(=O)O)[C@@H]1c1ccc(CC)cc1`, the IC50 at Endothelin-1 receptor [1] came to 5.2 nM. Consider `CCCCN(CCCC)C(=O)CN1C[C@H](c2ccc3c(c2)CCO3)[C@@H](C(=O)O)[C@@H]1c1ccc(C)c(F)c1` (stereo in doubt; 8a), for which the half-maximal inhibitory concentration (IC50) in [2] was determined as 6200 nM. For the same molecule, the AUC in [3] worked out at 12500 ng·h/mL. In data set [4], this molecule registered a Cmax of 1840 ng/mL. Besides, in data set [5], the half-life is 2.1 h. In data set [6], this molecule gave a T1/2 of 4.7 h. Besides, the bioavailability in data set [7] came to 71.7%. The molecule also returned a Ki on Endothelin-1 receptor [8] of 0.039 nM.

On Endothelin-1 receptor [1], `CCCCN(CCCC)C(=O)CN1C[C@H](c2ccc3c(c2)OCO3)[C@@H](C(=O)O)[C@@H]1c1ccc(C(F)(F)F)cc1` displayed an IC50 of 3.28 nM.

Turning to `CCCCN(CCCC)C(=O)CN1C[C@H](c2ccc3c(c2)OCCO3)[C@@H](C(=O)O)[C@@H]1c1ccc(OC)cc1`, the IC50 on Endothelin-1 receptor [1] was 0.85 nM. `CCCCN(CCCC)C(=O)CN1C[C@H](c2ccc3c(c2)OCC3)[C@@H](C(=O)O)[C@@H]1c1ccc(OC)cc1` displayed a concentration for half-maximal inhibition (IC50) on Endothelin-1 receptor [1] of 1.2 nM. `CCCCN(CCCC)C(=O)CN1C[C@H](c2ccc3c(c2)OCO3)[C@@H](C(=O)O)[C@@H]1c1ccc(C)cc1` showed a concentration for half-maximal inhibition (IC50) on Endothelin-1 receptor [1] of 0.12 nM. Regarding `CCCCN(CCCC)C(=O)CN1C[C@H](c2ccc3c(c2)OCCO3)[C@@H](C(=O)O)[C@@H]1c1ccc(CC)c(F)c1`, the half-inhibitory concentration (IC50) in data set [2] was determined as 950 nM. `CCCCN(CCCC)C(=O)CN1C[C@H](c2ccc3c(c2)CCO3)[C@@H](C(=O)O)[C@@H]1c1ccc(CC)cc1` registered an IC50 on Endothelin-1 receptor [1] of 0.92 nM.

`CCCCN(CCCC)C(=O)CN1C[C@H](c2ccc3c(c2)OCO3)[C@@H](C(=O)O)[C@@H]1c1ccc(OC)cc1`: in data set [3], the AUC came to 7360 ng·h/mL. Moreover, in data set [4] (read-out: Cmax), the Cmax stood at 3440 ng/mL. The half-life in data set [6] is 6.2 h. The bioavailability in data set [7] (read-out: Bioavailability) amounted to 60.2%.

Molecule `CCCCN(CCCC)C(=O)CN1C[C@H](c2ccc3c(c2)OCO3)[C@@H](C(=O)O)[C@@H]1c1ccc(OC)c(F)c1` had a half-maximal inhibitory concentration (IC50) on Endothelin-1 receptor [1] of 0.07 nM. In the case of `CCCCN(CCCC)C(=O)CN1C[C@H](c2ccc3c(c2)CCO3)[C@@H](C(=O)O)[C@@H]1c1ccc(CC)c(F)c1`, the IC50 in data set [2] turned out to be 3050 nM. Turning to `CCCCN(CCCC)C(=O)CN1C[C@H](c2ccc3c(c2)OCO3)[C@@H](C(=O)O)[C@@H]1c1ccc(CC)cc1`, the IC50 on Endothelin-1 receptor [1] is 0.17 nM. On the same count and under the same terms, in the case of `CCCCN(CCCC)C(=O)CN1C[C@H](c2ccc3c(c2)OCO3)[C@@H](C(=O)O)[C@@H]1c1ccc(F)c(F)c1` it was 1.38 nM; in that of `CCCCN(CCCC)C(=O)CN1C[C@H](c2ccc3c(c2)OCO3)[C@@H](C(=O)O)[C@@H]1c1ccc(OC)c(OC)c1`, 0.11 nM.

In turn, `CCCCN(CCCC)C(=O)CN1C[C@H](c2ccc3c(c2)OCO3)[C@@H](C(=O)O)[C@@H]1c1ccc(CCC)cc1` gave a half-maximal inhibitory concentration (IC50) at Endothelin-1 receptor [1] of 1.06 nM. In turn, `CCCCN(CCCC)C(=O)CN1C[C@H](c2cc(OC)c3c(c2)OCO3)[C@@H](C(=O)O)[C@@H]1CC(C)(C)CCC` [ABT-546] came in with an AUC in [3] of 3270 ng·h/mL. In addition, the bioavailability in data set [9] turned out to be 47.7%. `CCCCN(CCCC)C(=O)CN1C[C@H](c2ccc3c(c2)CCO3)[C@@H](C(=O)O)[C@@H]1c1ccc(C)c(F)c1` (stereo in doubt; 8) returned an IC50 in data set [2] of 4400 nM. Further, the exposure (AUC) in [3] was found to be 9400 ng·h/mL. Further, in data set [4] (read-out: Cmax), the highest concentration (Cmax) came out at 930 ng/mL. Moreover, the half-life in [6] was 5.8 h; in data set [10], 4.7 h. In addition, the bioavailability in [7] (read-out: Bioavailability) came to 65.6%.
